Measured values published in ChEMBL document CHEMBL1152537, “Special feature of mixed phosphotriester derivatives of cytarabine” (Bioorg Med Chem, 2009).

Key:
[1] = Half life in total cell extract of deoxynucleoside analogue-sensitive mouse L1210 cells by HPLC analysis in presence of snake venom phosphodiesterase; format: ADME, cell-based
[2] = Half life in total cell extract of nucleoside analogue-resistant mouse L1210 10K cells by HPLC analysis in presence of snake venom phosphodiesterase; format: ADME, cell-based
[3] = Cytotoxicity against nucleoside transporter deficient and deoxynucleoside analogue-resistant human CEM/ARAC8C cells after 3 days by MTT assay; format: functional, cell-based; settings: 72 h
[4] = Cytotoxicity against deoxynucleoside analogue-sensitive human MESSA cells after 3 days by MTT assay; format: functional, cell-based; settings: MES-SA, 72 h
How it was run: (§1)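 Adherent lines (Messa in RPMI, MCF7 in DMEM, each with 10% FBS, L-glutamine and penicillin/streptomycin) seeded at 3000 cells/well and left 24 h at 37 °C before drugs were added over a concentration range. After 3 days at 37 °C, MTT (100 µg) was added for 2 h and the formazan dissolved in isopropanol/HCl/water for optical density.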

CCRF-CEM [5] = experiment: Resistance ratio of IC50 for deoxynucleoside analogue-resistant human CEM/ARAC8C cells to IC50 for deoxynucleoside analogue-sensitive human CCRF-CEM cells; format: functional
How it was run: (§2)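 RR is the 3-day MTT IC50 in the resistant line divided by the IC50 in its sensitive parental line. Significance between IC50s and RRs was tested by Student's t-test.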

MCF7 [6] = experiment: Cytotoxicity against deoxynucleoside analogue-resistant human MCF7 1K cells overexpressing ribonucleotide reductase after 3 days by MTT assay; format: functional, cell-based; settings: MCF7, 72 h; how it was run: as §1
L1210 [7] = experiment: Cytotoxicity against deoxynucleoside analogue-sensitive mouse L1210 cells after 3 days by MTT assay; format: functional, cell-based; settings: L1210, 72 h
How it was run: (§3)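 Suspension lines (CCRF-CEM, L1210) grown in RPMI with 10% FBS, L-glutamine and penicillin/streptomycin, added at 10,000 cells/well directly to media holding graded drug concentrations. After 3 days at 37 °C, MTT (100 µg) was added for 2 h and the formazan dissolved in isopropanol/HCl/water for optical density.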

[8] = Cytotoxicity against deoxycytidine kinase deficient and deoxynucleoside analogue-resistant human MESSA 10K cells after 3 days by MTT assay; format: functional, cell-based; settings: 72 h; how it was run: as §1
MCF7 [9] = experiment: Cytotoxicity against deoxynucleoside analogue-sensitive human MCF7 cells after 3 days by MTT assay; format: functional, cell-based; settings: MCF7, 72 h; how it was run: as §1
L1210 [10] = experiment: Resistance ratio of IC50 for deoxynucleoside analogue-resistant mouse L1210 10K cells to IC50 for deoxynucleoside analogue-sensitive mouse L1210 cells; format: functional; how it was run: as §2
CCRF-CEM [11] = experiment: Cytotoxicity against deoxynucleoside analogue-sensitive human CCRF-CEM cells after 3 days by MTT assay; format: functional, cell-based; settings: 72 h; how it was run: as §3
L1210 [12] = experiment: Cytotoxicity against deoxycytidine kinase deficient and nucleoside analogue-resistant mouse L1210 10K cells after 3 days by MTT assay; format: functional, cell-based; settings: L1210, 72 h; how it was run: as §3

Cc1cn([C@@H]2O[C@H](COP(=O)([O-])Oc3ccccc3)[C@@H](N=[N+]=[N-])[C@@H]2O)c(=O)[nH]c1=O.[Na+]
half-life [1]: 53 min
half-life [2]: 53 min

Cc1cn([C@H]2C[C@H](O)[C@@H](COP(=O)(O)Oc3ccc([N+](=O)[O-])cc3)O2)c(=O)[nH]c1=O
half-life [1]: 43 min
half-life [2]: 43 min

Nc1ccn([C@@H]2O[C@H](COP(=O)([O-])Oc3ccccc3)[C@@H](O)[C@@H]2O)c(=O)n1.[Na+]
half-life [1]: 276 min
half-life [2]: 276 min

Nc1ccn([C@@H]2O[C@H](CO)[C@@H](O)[C@@H]2O)c(=O)n1 [CYTARABINE]
IC50 [3]: 100 µM
IC50 [4]: 1.7 µM
Ratio IC50 (CCRF-CEM [5]): 100000
IC50 (MCF7 [6]): 0.04 µM
IC50 (L1210 [7]): 0.0004 µM
IC50 [8]: 6330 µM
IC50 (MCF7 [9]): 0.004 µM
Ratio IC50 (L1210 [10]): 257500
IC50 (CCRF-CEM [11]): 0.001 µM
IC50 (L1210 [12]): 103 µM
